Results on 18 compounds are retold here after ChEMBL document CHEMBL2157900, “Design, synthesis and in vitro activities on anti-platelet aggregation of 4-methoxybenzene-1,3-isophthalamides” (Bioorg Med Chem Lett, 2012).

SMILES strings stand for the structures.

Test system in one test: not listed separately
Description: Antiplatelet activity against rat platelet rich plasma assessed as inhibition of ADP-induced platelet aggregation after 2 mins by Born test method. The class given is functional. The method, boiled down: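 Rat blood was collected into 3.8% sodium citrate (1:9, v/v). Platelet-rich plasma was obtained by centrifugation at room temperature for 10 min (500–800 rpm). Platelet-poor plasma, made by spinning PRP at room temperature for 15 min (3000 rpm), set zero. Compound was incubated with PRP for 2 min, then aggregation was stimulated with ADP and read on an aggregometer. Results are given as percentage inhibition and IC50.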
By IC50 is commonly meant the concentration needed to halve the response being measured. With `COc1ccc(C(=O)Nc2ccccc2F)cc1C(=O)Nc1ccccc1F`, the IC50 is 0.86 µM.

Turning to `COc1ccc(C(=O)Nc2ccccc2Br)cc1C(=O)Nc1ccccc1Br`, the IC50 was found to be 0.66 µM.

On to `COc1ccc(C(=O)Nc2ccccc2I)cc1C(=O)Nc1ccccc1I`, for which the IC50 was 0.3 µM.

On to `COc1ccc(C(=O)Nc2ccccc2Cc2ccccc2)cc1C(=O)Nc1ccccc1Cc1ccccc1`, for which the IC50 was determined as 0.02 µM.

With `COc1ccc(C(=O)Nc2ccccc2CC#N)cc1C(=O)Nc1ccccc1CC#N`, the IC50 was 0.59 µM.

Consider `COc1cccc(NC(=O)c2ccc(OC)c(C(=O)Nc3cccc(OC)c3)c2)c1`, for which the IC50 was determined as 0.49 µM.

As to `CCOc1cccc(NC(=O)c2ccc(OC)c(C(=O)Nc3cccc(OCC)c3)c2)c1`, the IC50 stood at 0.81 µM.

Take `COc1ccc(C(=O)Nc2ccc(F)cc2)cc1C(=O)Nc1ccc(F)cc1`: the IC50 is 0.6 µM.

`COc1ccc(C(=O)Nc2ccc(Br)cc2)cc1C(=O)Nc1ccc(Br)cc1`: the IC50 worked out at 0.51 µM.

On to `COc1ccc(C(=O)Nc2ccc(I)cc2)cc1C(=O)Nc1ccc(I)cc1`, for which the IC50 was 0.49 µM.

With `COc1ccc(C(=O)Nc2ccc([N+](=O)[O-])cc2)cc1C(=O)Nc1ccc([N+](=O)[O-])cc1`, the IC50 turned out to be 0.75 µM.

On to `COc1ccc(C(=O)Nc2ccc(C)cc2)cc1C(=O)Nc1ccc(C)cc1`, for which the IC50 was 0.64 µM.

Regarding `COc1ccc(C(=O)Nc2ccc(C(C)=O)cc2)cc1C(=O)Nc1ccc(C(C)=O)cc1`, the IC50 came to 0.67 µM.

As to `CCCCOc1ccc(NC(=O)c2ccc(OC)c(C(=O)Nc3ccc(OCCCC)cc3)c2)cc1`, the IC50 stood at 0.49 µM.

As to `COc1ccc(C(=O)Nc2ccccc2)cc1C(=O)Nc1ccccc1`, the half-maximal inhibitory concentration (IC50) amounted to 0.77 µM.

`COc1ccc(C(=O)NCc2ccccc2)cc1C(=O)NCc1ccccc1`: the concentration for half-maximal inhibition (IC50) stood at 0.58 µM.

As to `COc1ccc(C(=O)NCCc2ccccc2)cc1C(=O)NCCc1ccccc1`, the IC50 came out at 0.24 µM.

As to `COc1ccc(C(=O)NCc2cccnc2)cc1C(=O)NCc1cccnc1` [PICOTAMIDE], the IC50 came to 0.76 µM.

The next test concerns Platelet. As to the kind of experiment: Ratio of picotamide IC50 to compound IC50 for rat platelet rich plasma assessed as inhibition of ADP-induced platelet aggregation. The class given is functional.
In the case of `COc1ccc(C(=O)Nc2ccccc2Cc2ccccc2)cc1C(=O)Nc1ccccc1Cc1ccccc1`, the “Ratio IC50” value is on record as 10.
